In ChEMBL document CHEMBL4138103, “Discovery of efficient stimulators for adult hippocampal neurogenesis based on scaffolds in dragon's blood” (Eur J Med Chem, 2017):
Activity calls are given as the source filed them. The calls are words filed in the database; no cut-off is given here.

Columns and labels:
[1] = Cytotoxicity against human SH-SY5Y cells assessed as cell survival at 500 uM after 24 hrs by MTT assay relative to control; type: cell-based; conditions: read-out: Survival
Method in brief: (§1)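 SH-SY5Y human neuroblastoma cells seeded at 5 × 10⁴ cells/mL, incubated 24 h at 37 °C, then exposed to compounds at final concentrations of […] for 24 h. MTT added for a further 4 h at 37 °C. Absorbance read at 570 nm and reported as percent viability. Five parallel samples per condition.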

[2] = Cytotoxicity against human SH-SY5Y cells assessed as cell survival at 1000 uM after 24 hrs by MTT assay relative to control; type: cell-based; conditions: read-out: Survival; method in brief: as §1
[3] = tested on: Rattus norvegicus; experiment: In vivo neurogenic activity in Sprague-Dawley rat neural progenitor cells at 4 mg/kg, ip qd pretreated for 28 days followed by BrdU addition at 2 hrs interval for twice on day 29 measured after 24 hrs by BrdU incorporation assay relative to control; type: functional
Method in brief: (§2)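 Male SD rats aged 10 weeks, acclimatized 7 days (11 weeks old at start), dosed ip once daily for 28 days with compound in soybean oil containing 10% ethanol; vehicle group received 10% ethanol in oil. On day 29, BrdU in saline given twice at 100 mg/kg, 2 h apart. Rats sacrificed 24 h after the last BrdU. BrdU+ cells in SGZ-GCL counted by DAB immunostaining of 30 µm cryosections; n = 8; mean ± SEM.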

[4] = Cytotoxicity against human SH-SY5Y cells assessed as cell survival at 100 uM after 24 hrs by MTT assay relative to control; type: cell-based; conditions: read-out: Survival; method in brief: as §1
[5] = tested on: Rattus norvegicus; experiment: In vivo neurogenic activity in Sprague-Dawley rat neural progenitor cells at 2.2 mg/kg, ip qd pretreated for 28 days followed by BrdU addition at 2 hrs interval for twice on day 29 measured after 24 hrs by BrdU incorporation assay; type: functional, organism-based; method in brief: as §2

| SMILES | viability at 24 h, 500 µM [1] [%] | viability at 24 h, 1000 µM [2] [%] | Activity [3] | viability at 24 h, 100 µM [4] [%] | Activity [5] |
| --- | --- | --- | --- | --- | --- |
| CCCC(=O)Nc1ccc(/C=C/c2ccc3c(c2)OCO3)cc1 | 40.7 | 33.3 | Active | 58.8 | – |
| CC(=O)N(C)c1ccc(/C=C/c2ccc3c(c2)OCO3)cc1 | 15.8 | 5.89 | inactive | 50.4 | – |
| CCCCCOc1ccc(C#Cc2ccc3c(c2)OCO3)cc1 | 22.9 | 15.3 | – | 69.8 | – |
| CN(C)c1ccc(/C=C/C(=O)c2ccc3c(c2)OCO3)cc1 | 40.2 | 23.7 | – | 49.8 | – |
| CC(=O)c1ccc(/C=C/c2ccc3c(c2)OCO3)cc1 | 63.5 | 53.9 | – | 70.3 | – |
| CC(=O)Oc1ccc(/C=C/c2cc(C)cc(C)c2)cc1 | 2.8 | 18.4 | – | 3.24 | – |
| Oc1ccc(/C=C/c2cc(C(F)(F)F)cc(C(F)(F)F)c2)cc1 | -0.07 | -3.86 | – | -4.81 | – |
| CCCCCc1ccc(C#Cc2ccc(OCc3ccccc3)cc2)cc1 | 51.3 | 49 | – | 62.6 | – |
| COc1ccc(OCC#Cc2ccc3c(c2)OCO3)cc1 | 79.7 | 36.3 | – | 44.1 | Active |
| C(=C\c1ccc2c(c1)OCO2)/c1ccncc1 | 4.26 | 3.56 | – | 8.43 | – |
| COc1ccc(C#Cc2cc(C)cc(C)c2)cc1 | 24.3 | 22.1 | – | 54.2 | – |
| COc1ccc(C#Cc2ccc(OC)c(OC)c2)cc1 | 78.9 | 65.5 | – | 94.1 | – |
| O=C(Nc1ccc(/C=C/c2ccc3c(c2)OCO3)cc1)c1cccs1 | 54.4 | 49.1 | Active | 62.5 | – |
| COc1ccc(/C=C/c2cccc(C#N)c2)cc1 | 67 | 48.3 | – | 66.3 | – |
| C(#Cc1ccc2c(c1)OCO2)c1ccsc1 | 32.9 | 21 | – | 46.2 | – |
| COc1cc(/C=C/c2ccc(O)cc2)cc(OC)c1 [PTEROSTILBENE] | 32.7 | 51.4 | Active | -0.58 | – |
| COc1cc(/C=C/c2ccc(NC(C)=O)cc2)cc(OC)c1 | 48.5 | 45.2 | Active | 54.5 | – |
| CC(=O)Nc1cccc(/C=C/c2ccc3c(c2)OCO3)c1 | 7.78 | 2.7 | – | 20.9 | – |
| COc1ccc(/C=C/c2ccc(N)cc2)cc1OC | 51.7 | 50.4 | – | 53.7 | – |

| SMILES | viability at 24 h, 500 µM [1] [%] | viability at 24 h, 1000 µM [2] [%] | Activity [3] | viability at 24 h, 100 µM [4] [%] | Activity [5] |
| --- | --- | --- | --- | --- | --- |
| Oc1ccc(/C=C/c2cc(F)cc(F)c2)cc1 | -11 | -7.78 | – | -13.6 | – |
| C(#Cc1cccs1)c1ccc2c(c1)OCO2 | 27.5 | 17.7 | – | 43.9 | – |
| Nc1ccc(/C=C/c2ccc3c(c2)OCO3)cc1 | 39.1 | 32.2 | – | 47.6 | – |
| Cc1ccc(C#Cc2ccc(OCc3ccccc3)cc2)cc1 | 72.5 | 68 | – | 94.2 | – |
| O=C(Nc1ccc(/C=C/c2ccc3c(c2)OCO3)cc1)C(F)(F)F | 53.4 | 41.5 | inactive | 75.2 | – |
| CC(=O)Nc1ccc(/C=C/C(=O)c2ccc3c(c2)OCO3)cc1 | 2.78 | 4.69 | – | 6.71 | – |
| COc1ccc(/C=C/c2ccc(Cl)cc2)cc1OC | 51.6 | 56.4 | – | 57.3 | – |
| COc1ccc2c(c1)OC(c1ccc3c(c1)OCO3)CC2=O (centres undefined) | 44.8 | 27.3 | – | 73.2 | – |
| COc1ccc(C(=O)/C=C/c2ccc(O)c(OC)c2)cc1 | 39.8 | 165 | – | 13.3 | – |
| COc1ccc(/C=C/c2ccc(NC(C)=O)c(F)c2)cc1 | 1.52 | 0.69 | – | 14.2 | – |
| COc1cc(/C=C/C(=O)c2ccc(O)cc2)cc(OC)c1 | 3.53 | 2.57 | – | 5.64 | – |
| COc1ccccc1/C=C/c1ccc2c(c1)OCO2 | 33.6 | 23.6 | – | 36.1 | – |
| Oc1ccc(/C=C/c2ccc3c(c2)OCCO3)cc1 | 2 | -0.08 | – | 2.8 | – |
| COc1ccc(C#Cc2cc(C(F)(F)F)cc(C(F)(F)F)c2)cc1 | 20.9 | 18.3 | – | 28.6 | – |
| COc1ccc(/C=C/c2ccc3c(c2)OCO3)cc1 | 69.6 | 62.8 | Active | 76.1 | – |
| COc1cc(/C=C/c2ccc(O)cc2)cc(OC)c1OC | 25.9 | 21.2 | – | 27.5 | – |
| Oc1ccc(/C=C/c2ccc(Cl)cc2)cc1O | 69.2 | 38.5 | – | 107 | – |
| CN(C)c1ccc(/C=C/c2ccc3c(c2)OCO3)cc1 | 51.2 | 52.6 | Active | 83.3 | – |
| COc1cc(/C=C/c2ccc3c(c2)OCO3)cc(OC)c1 | 60.9 | 45.7 | – | 74 | – |

| SMILES | viability at 24 h, 500 µM [1] [%] | viability at 24 h, 1000 µM [2] [%] | Activity [3] | viability at 24 h, 100 µM [4] [%] | Activity [5] |
| --- | --- | --- | --- | --- | --- |
| Cc1cc(C)cc(/C=C/c2ccc(O)cc2)c1 | 1.84 | 2.88 | – | 7.31 | – |
| COc1ccc(C(=O)/C=C/c2ccc3c(c2)OCO3)c(O)c1 | 59.9 | 49.3 | – | 90.4 | – |
| COc1ccc(/C=C/c2cccc(OC(F)(F)F)c2)cc1 | 40.5 | 38.7 | – | 40.2 | – |
| COc1cccc(/C=C/c2ccc3c(c2)OCO3)c1 | 52.7 | 32 | – | 72.5 | – |
| CC(=O)c1ccc(/C=C/c2ccc(O)cc2)cc1 | 59.2 | 24.6 | – | 94.4 | – |
| Cc1ccc(C#Cc2ccc3c(c2)OCO3)cc1 | 24.8 | 23.7 | – | 51.9 | – |
| CCOc1ccc(C#Cc2ccc3c(c2)OCO3)cc1 | 41 | 38.1 | inactive | 56.5 | – |
| COc1cccc(/C=C/c2ccc(NC(C)=O)cc2)c1 | 26.1 | 11.9 | – | 44.5 | – |
| COc1cc(/C=C/C(=O)c2ccc3c(c2)OCO3)ccc1O | 25.2 | 26.2 | – | 16.3 | – |
| COc1ccc(/C=C/c2ccc(O)cc2)cc1OC | 44.1 | 35.3 | – | 56.8 | – |
| COc1ccc(/C=C/C(=O)c2ccc3c(c2)OCO3)cc1O | 22.2 | 17.1 | – | 44.7 | – |
| N#Cc1cccc(/C=C/c2ccc(O)cc2)c1 | 16.9 | 14.9 | – | 20.9 | – |
| COc1ccc(/C=C/c2ccc(N)c(F)c2)cc1 | 65.1 | 47.8 | – | 80 | – |
| N#Cc1ccc(/C=C/c2ccc3c(c2)OCO3)cc1 | 43.7 | 36.1 | Active | 110 | – |
| CC(=O)Nc1ccc(C#Cc2ccc3c(c2)OCO3)cc1 | 51.3 | 35.2 | inactive | 63.2 | – |
| Nc1ccc(/C=C/c2cccc(OC(F)(F)F)c2)cc1 | 31.9 | 26.9 | – | 51.8 | – |
| CC(=O)Nc1ccc(/C=C/c2ccc3c(c2)OCO3)cc1F | 82 | 75.1 | Active | 86.7 | – |
| C(=C\c1ccc2c(c1)OCO2)/c1ccc(OCc2ccccc2)cc1 | 72.7 | 80.6 | – | 67.3 | – |
| Oc1ccc(/C=C/c2cccc(OC(F)(F)F)c2)cc1 | 55.4 | 5.06 | – | 77.1 | – |
